Assay [1] is described as follows: Displacement of [3H]-AMPAKINE from AMPA receptor in rat forebrain cell membranes. More on the design: species or system Membrane. Background: Displacement assays read how much labelled ligand stays bound in the presence of the test substance.
Assay [2] is filed under the species Rattus norvegicus. The assay can be described thus: Ratio of compound to CX614 for AMPA receptor in rat embryonic hippocampal neurons assessed as concentration required to double glutamate-induced steady-state current. Particulars: Hippocampus.
The species named for assay [3] is Rattus norvegicus. The assay can be described thus: Positive allosteric modulation of AMPA receptor in rat hippocampal slices assessed as increase of fEPSP-induced current amplitude at 0.3 uM. Format: tissue-based. Particulars: Hippocampus. Put shortly:
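Field recordings in in vitro hippocampal slices. Result is the percent rise in fEPSP amplitude, measured at the stated compound concentration.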

For assay [4], the species on record is Rattus norvegicus. Description: Positive allosteric modulation of AMPA receptor in rat embryonic hippocampal neurons assessed as concentration required to double glutamate-induced steady-state current by patch clamp electrophysiology assay. Particulars: Hippocampus. In general terms: Patch clamp records ionic current or voltage across a cell membrane.

Usually Ki stands for a dissociation constant, usually derived from enzyme kinetics or from competition with a known ligand. For the compound `O=C1c2cc3c(cc2OCN1CCn1cnc([N+](=O)[O-])c1)C(=O)N1CCCC1O3` (centres undefined), the Ki in assay [1] came out at 60 nM. In addition, the Ratio in the assay listed under Rattus norvegicus [2] worked out at 3000. In the assay listed under Rattus norvegicus [3], the Activity stood at 19%. In addition, the CD in the assay filed under Rattus norvegicus [4] came out at 0.0007 µM.

Source of the values: ChEMBL document CHEMBL1795275, “Substituted benzoxazinones as potent positive allosteric AMPA receptor modulators: part II” (Bioorg Med Chem Lett, 2011).
